Screening data deposited in PubChem by The Scripps Research Institute Molecular Screening Center.
Only some compounds are listed: those with a hit (about 2.2% of all), similar ones and a draw of the others.
LEDGF integ inh: blockers of LEDGF/p75-dependent integrase strand transfer – biochemical, TR-FRET, high throughput, primary screen; TR-FRET IN-LEDGF/p75 DNA integration, Eu/Cy5; inhibition, % at 3.7 µM; 370,000 tested, 0.64% active;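 active = inhibition above the screen-wide mean plus 3 SD, cut at about 13% in these data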;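 also: signal is the Cy5 over europium emission ratio at 671 and 618 nm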
HTRA1 inh: HTRA1 serine protease inhibitors, primary screen, biochemical, fluorescence polarization, HTS | inhibition, % at 5.96 µM | Q92743 | AID 504803, 2011 | recombinant HTRA1, FP-rhodamine activity-based probe | 340,000 tested, 0.5% active; in the data active = inhibition above about 36%
TCR CD3 inh: inhibitors of human TCR-CD3 interaction, primary screen, biochemical, fluorescence, TAMRA-labeled TCR probe. AID 651800, 2012. inhibition, % at 9.4 µM. 360,000 tested, 0.37% active. T-cell receptor (TCR);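 also: recombinant mutant TCR 2C K166C tagged with TAMRA read by polarization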
TDP2 inh: human TDP2 enzyme inhibitors, primary screen, biochemical, epi absorbance, recombinant enzyme. Tyrosyl-DNA phosphodiesterase 2 (Homo sapiens), O95551. T5PNP hydrolysis, p-nitrophenol absorbance 415 nm. inhibition, % at 12.8 µM. 370,000 tested, 0.34% active. AID 720702, 2013;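 active = inhibition above the mean of all tested compounds plus 3 SD, set per campaign, cut at about 25% in these data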
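Material: recombinant human TDP2; quantity: TDP2 enzyme at 120 nM final; medium: Tris-HCl pH 7.5 with MgCl2; compound: single concentration, 12.8 µM nominal, with 1% DMSO; incubation: 2 h enzyme incubation at 37 °C; signal: epi absorbance; measure: percent inhibition; benchmarks: high control without enzyme, low control DMSO plus TDP2; repeats: singlicate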
SIAE primary: human SIAE inhibitors, primary screen, biochemical, fluorescence polarization, FP-Rh probe, 1536-well HTS | Sialate O-acetylesterase (Homo sapiens), Q9HAT2 | SIAE FP-Rh probe binding | inhibition, % at 9.66 µM | 370,000 tested, 0.69% active | AID 1053197, 2014;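 active = inhibition above a cutoff: mean of compounds within the control limits plus 3 SD of those, cut at about 17% in these data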
Target sequence (Q9HAT2 whole entry, looked up): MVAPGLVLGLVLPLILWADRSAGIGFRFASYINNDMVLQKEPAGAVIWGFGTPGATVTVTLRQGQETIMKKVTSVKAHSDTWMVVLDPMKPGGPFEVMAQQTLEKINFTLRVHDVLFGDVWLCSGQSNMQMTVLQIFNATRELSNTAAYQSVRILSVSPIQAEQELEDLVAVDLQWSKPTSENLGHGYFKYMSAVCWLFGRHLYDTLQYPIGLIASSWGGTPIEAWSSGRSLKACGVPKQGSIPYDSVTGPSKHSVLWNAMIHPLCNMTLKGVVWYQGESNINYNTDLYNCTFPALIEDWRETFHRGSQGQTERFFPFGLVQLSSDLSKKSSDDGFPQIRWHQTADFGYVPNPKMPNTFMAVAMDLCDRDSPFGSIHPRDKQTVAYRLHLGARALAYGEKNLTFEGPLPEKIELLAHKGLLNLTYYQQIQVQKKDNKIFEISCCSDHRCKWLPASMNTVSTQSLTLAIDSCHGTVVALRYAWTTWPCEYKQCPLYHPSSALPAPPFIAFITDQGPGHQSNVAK
ABHD4 inh: ABHD4 inhibitors, primary screen, biochemical, fluorescence polarization, mouse | purified mABHD4, FP-Rh probe fluorescence polarization | inhibition, % at 8.92 µM | 370,000 tested, 0.54% active;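 active = inhibition exceeding the mean over every tested compound plus 3 SD, cut at about 30% in these data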
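system = mouse ABHD4 enzyme, wild type | medium = HEPES pH 7.0, NaCl, Pluronic buffer | also added = FP-Rh probe | incubation = Enzyme–compound pre-incubation 45 min, then probe 60 min, both 25 °C | technique = fluorescence polarization, excitation 525 nm, emission 598 nm, BODIPY TMR filters | controls = S159A mutant high control, sample median low control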
HTRA1 conf: HTRA1 protease inhibitors, retest, confirmation, biochemical, fluorescence polarization | shares compounds with HTRA1 inh | recombinant HTRA1, FP-rhodamine activity-based probe | inhibition, % at 5.96 µM | 1,600 tested, 66% active | AID 540248, 2011;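 active = mean inhibition over three repeats above a set limit taken from the earlier primary screen, cut at about 37% in these data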;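 also: inhibitors block probe binding so polarization drops and inhibition rises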
BSA probe FL: compounds interfering with TAMRA-BSA probe, counter-screen for TCR-CD3 interaction inhibitor project, biochemical, fluorescence, TAMRA-labeled BSA | shares compounds with TCR CD3 inh | TAMRA-labeled BSA probe fluorescence counterscreen | inhibition, % at 9.4 µM | 1,200 tested, 10% active; in the data active = inhibition above about 23%
TCR-CD3 conf: TCR-CD3 interaction inhibitors, retest, confirmation, biochemical, fluorescence, TAMRA-labeled TCR probe; shares compounds with TCR CD3 inh; 1,200 tested, 48% active; inhibition, % at 9.4 µM; AID 652036, 2013; TAMRA-labeled TCR probe fluorescence binding assay
mABHD4 conf: ABHD4 inhibitors, retest, confirmation, biochemical, fluorescence polarization, mouse; shares compounds with ABHD4 inh; purified mABHD4, FP-Rh probe fluorescence polarization; 1,800 tested, 55% active; inhibition, % at 8.92 µM;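 active = mean inhibition across replicates above the hit cutoff set in the primary screen, cut at about 30% in these data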
IN multimer up: HIV-1 IN multimer formation enhancers, counter-screen for LEDGF/p75 integration inhibitor project, biochemical, TR-FRET | shares compounds with LEDGF integ inh | TR-FRET HIV-1 integrase multimerization | activation, % at 7.7 µM | 2,000 tested, 17% active; in the data active = activation above about 8.9%
TRFRET interf: TR-FRET optical interference artefacts, confirmation, artefact control for LEDGF/p75-dependent integration inhibitor project, biochemical, HIV-1 IN multimerization | shares compounds with LEDGF integ inh | TR-FRET optical interference counterscreen | inhibition, % at 7.7 µM | 2,000 tested, under 10 active | AID 1053135, 2014;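 active = inhibition above the mean over all tested compounds plus 3 SD, which no compound reached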
IN-LEDGF confirm: inhibitors of HIV-1 IN-LEDGF/p75 DNA integration, confirmation, biochemical, TR-FRET. shares compounds with LEDGF integ inh. TR-FRET LEDGF/p75-dependent HIV-1 integration. inhibition, % at 3.7 µM. 2,000 tested, 36% active. AID 1053136, 2014; in the data active = inhibition above about 14%
SIAE confirm: human SIAE inhibitors, retest, confirmation, biochemical, fluorescence polarization, FP-Rh probe, triplicate. shares compounds with SIAE primary. 2,300 tested, 13% active. inhibition, % at 9.66 µM. SIAE FP-Rh activity-based probe;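 active = mean inhibition of the replicates above the hit cutoff set in the primary screen, cut at about 17% in these data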;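 also: inhibitors lower polarization as more probe stays unbound to SIAE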
Large screens that a line does not name were inactive (follow-up assays come after a bar, where shown). Rule as the data show it, unless noted: active = inhibition above about 19%; inactive = the rest.

CCOC(=O)C1CCCN(c2ccc([N+](=O)[O-])c3nonc23)C1 (centres undefined)	HTRA1 inh 47, TCR CD3 inh 140, SIAE primary 21, ABHD4 inh 67 | HTRA1 conf 56 | BSA probe FL 168 | TCR-CD3 conf 134 | mABHD4 conf 56 | SIAE confirm 47
CCN(CC)c1ccc(N=Cc2c(O)[nH]c(=O)[nH]c2=O)cc1	LEDGF integ inh 26, HTRA1 inh 53, ABHD4 inh 57 | HTRA1 conf inactive | mABHD4 conf inactive | IN multimer up 12 | TRFRET interf inactive | IN-LEDGF confirm inactive
COC(=O)C1=C(c2ccc(OC(F)(F)F)cc2)C[C@@H]2CC[C@H]1N2C(=O)NC1CCCCC1	none
CC1=C[C@@H]2c3cccc4[nH]cc(c34)C[C@H]2N(C)C1	HTRA1 inh 40, SIAE primary 17 | HTRA1 conf inactive | SIAE confirm inactive
CN1C(=O)/C(=C/c2cccn2-c2ccc3ccccc3c2)C(=O)NC1=S	LEDGF integ inh 18, HTRA1 inh 60, ABHD4 inh 65 | HTRA1 conf inactive | mABHD4 conf inactive | IN multimer up inactive | TRFRET interf inactive | IN-LEDGF confirm 30
C[C@]12CCC3C(CC[C@H]4C[C@H](O)CC[C@]34C)C1[C@@H](O)[C@@H](O)[C@@H]2O (some centres undefined)	none
C=C1C(C)C2C(Cc3ccccc3)NC(=O)C23OC(=O)/C=C/C(O)CCCC(C)C/C=C/C3C1O (centres undefined)	none
CCN(CC)C(=O)c1ccc(NC(=O)COC(=O)c2ccc(Cl)s2)cc1	none
CN(C)[C@@H]1C(=O)C(C(N)=O)=C(O)[C@@]2(O)C(=O)C3=C(O)c4c(O)ccc(Cl)c4[C@@](C)(O)[C@H]3C[C@@H]12	LEDGF integ inh 14, HTRA1 inh 40, ABHD4 inh 57 | HTRA1 conf inactive | mABHD4 conf inactive | IN multimer up inactive | TRFRET interf inactive | IN-LEDGF confirm inactive
NCCc1cc(O)c(O)cc1O	LEDGF integ inh 56, HTRA1 inh 73, TCR CD3 inh 170, SIAE primary 91, ABHD4 inh 45 | HTRA1 conf 48 | BSA probe FL active | TCR-CD3 conf active | mABHD4 conf 92 | IN multimer up 64 | TRFRET interf inactive | IN-LEDGF confirm 75
COc1cc2c(cc1OC)C13CCN4CC5CCOC6CC(=O)N2C1C6C5CC43 (centres undefined)	none
CC[C@H](C)[C@@H]1OC(=O)[C@H](C(C)C)N(C)C(=O)[C@H](C(C)C)NC(=O)[C@@H](C)[C@@H](CCCC#CBr)OC(=O)[C@H](C(C)C)N(C)C(=O)C2CCCN2C1=O (some centres undefined)	none (no result: HTRA1 inh, TCR CD3 inh)
Cc1cc(C)cc(N2C(=O)NC(=O)/C(=C\c3cccn3-c3ccccc3)C2=O)c1	none
CCN(CC)c1ccc(N=Cc2c(O)n(Cc3ccccc3)c(=O)[nH]c2=O)cc1	none
CCOc1ccccc1-n1c(O)c(C=Nc2ccc(N(CC)CC)cc2)c(=O)[nH]c1=O	LEDGF integ inh 14, HTRA1 inh 58, TCR CD3 inh 24, ABHD4 inh 67 | HTRA1 conf inactive | BSA probe FL inactive | TCR-CD3 conf inactive | mABHD4 conf inactive | IN multimer up inactive | TRFRET interf inactive | IN-LEDGF confirm inactive
CC(=O)c1ccc2c(c1)C1C(Cl)C(Sc3ccccc3[N+](=O)[O-])CC1C(C(=O)O)N2 (centres undefined)	LEDGF integ inh 14, HTRA1 inh 88, TCR CD3 inh 28, SIAE primary 21, ABHD4 inh 54 | HTRA1 conf 71 | BSA probe FL inactive | TCR-CD3 conf inactive | mABHD4 conf 104 | IN multimer up inactive | TRFRET interf inactive | IN-LEDGF confirm 20 | SIAE confirm inactive
